This note sets out measurements from ChEMBL document CHEMBL1145972, “In vitro and in vivo characterization of 3-[2-[6-(2-tert-butoxyethoxy)pyridin-3-yl]-1H-imidazol-4-yl]benzonitrile hydrochloride salt, a potent and selective NPY5 receptor antagonist” (J Med Chem, 2003).

A short description of data set [1]: t1/2 in the brain of male wistar rats. The data set is classed as ADME, organism-based. The settings on record: rat. Summed up: (§1)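 Male Wistar rats with jugular vein cannula, free access to food and water, given 30 mg/kg by oral gavage in 30% w/v β-cyclodextrin. Plasma, whole brain and CSF sampled over a time course (through 6–8 h); one animal per time point.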

Data set [2] is described as follows: t1/2 in the CSF of male wistar rats. The following applies: rat. The data set is classed as ADME, organism-based, Cerebrospinal fluid. Put shortly: as §1
Data set [3] in a line: Cmax in the CSF of male wistar rats. The data set is classed as ADME, organism-based, Cerebrospinal fluid. The following applies: rat. Put shortly:
as §1

Data set [4] in a line: tmax in the brain of male wistar rats. It counts as ADME, organism-based. The settings on record: rat. Put shortly: as §1
The nature of data set [5]: tmax in the plasma of male wistar rats. The data set is classed as ADME, organism-based. The following applies: rat. Summed up: as §1
Data set [6] in a line: Cmax in the plasma of male wistar rats. The following applies: rat. The data set is classed as ADME, organism-based. Summed up:
as §1

The target in data set [7] is T1, Neuropeptide Y receptor type 1 (Homo sapiens, UniProt P25929).
T1 sequence (P25929 whole entry): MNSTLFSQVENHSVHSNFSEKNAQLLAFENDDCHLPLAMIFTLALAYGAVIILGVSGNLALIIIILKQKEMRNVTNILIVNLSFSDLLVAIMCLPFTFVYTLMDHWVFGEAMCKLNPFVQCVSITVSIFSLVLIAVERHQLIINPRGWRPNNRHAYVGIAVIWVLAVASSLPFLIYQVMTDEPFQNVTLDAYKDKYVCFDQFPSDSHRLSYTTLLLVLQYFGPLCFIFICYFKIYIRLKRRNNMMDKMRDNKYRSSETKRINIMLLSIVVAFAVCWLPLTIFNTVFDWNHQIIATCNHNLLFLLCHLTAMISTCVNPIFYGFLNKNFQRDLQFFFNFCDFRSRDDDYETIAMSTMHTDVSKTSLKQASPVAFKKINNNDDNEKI
The experiment in a line: Inhibitory activity against Neuropeptide Y receptor type 1. Put shortly:
(§2)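 Cloned human chimeric NPY receptors, displacement of [125I]PYY radioligand.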

Another data set has as its system HMCB cell line. In words: Inhibitory activity against calcium mobilization in NPY5 transfected human bowes melanoma cell line. It counts as functional, cell-based. Put shortly: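 Ca2+ mobilization read-out in human Bowes melanoma (HMCB) cells transfected with NPY5.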
Data set [8] can be described thus: Cmax in the brain of male wistar rats. The data set is classed as ADME, organism-based. The following applies: rat. Summed up: as §1
The target of data set [9] is T2, Neuropeptide Y receptor type 2 (Homo sapiens, UniProt P49146).
T2 sequence (P49146 whole entry): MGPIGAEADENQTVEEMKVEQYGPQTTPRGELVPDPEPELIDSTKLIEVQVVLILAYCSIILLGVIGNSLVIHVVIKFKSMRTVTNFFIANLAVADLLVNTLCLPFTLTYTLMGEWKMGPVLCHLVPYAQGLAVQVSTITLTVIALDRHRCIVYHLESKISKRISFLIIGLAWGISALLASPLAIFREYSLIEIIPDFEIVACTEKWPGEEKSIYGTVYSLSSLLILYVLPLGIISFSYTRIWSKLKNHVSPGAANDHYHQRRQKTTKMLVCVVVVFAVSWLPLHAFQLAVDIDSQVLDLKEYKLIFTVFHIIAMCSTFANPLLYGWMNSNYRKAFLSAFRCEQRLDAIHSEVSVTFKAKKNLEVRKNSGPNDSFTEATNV
The experiment in a line: Inhibitory activity against Neuropeptide Y receptor type 2. Put shortly: as §2

Data set [10] in a line: tmax in the CSF of male wistar rats. The following applies: rat. The data set is classed as ADME, organism-based, Cerebrospinal fluid. Summed up: as §1
Data set [11] can be described thus: t1/2 in the plasma of male wistar rats. The settings on record: rat. It counts as ADME, organism-based. Put shortly:
as §1

Data set [12] concerns the target T3, Neuropeptide Y receptor type 5 (Homo sapiens, UniProt Q15761).
T3 sequence (Q15761 whole entry): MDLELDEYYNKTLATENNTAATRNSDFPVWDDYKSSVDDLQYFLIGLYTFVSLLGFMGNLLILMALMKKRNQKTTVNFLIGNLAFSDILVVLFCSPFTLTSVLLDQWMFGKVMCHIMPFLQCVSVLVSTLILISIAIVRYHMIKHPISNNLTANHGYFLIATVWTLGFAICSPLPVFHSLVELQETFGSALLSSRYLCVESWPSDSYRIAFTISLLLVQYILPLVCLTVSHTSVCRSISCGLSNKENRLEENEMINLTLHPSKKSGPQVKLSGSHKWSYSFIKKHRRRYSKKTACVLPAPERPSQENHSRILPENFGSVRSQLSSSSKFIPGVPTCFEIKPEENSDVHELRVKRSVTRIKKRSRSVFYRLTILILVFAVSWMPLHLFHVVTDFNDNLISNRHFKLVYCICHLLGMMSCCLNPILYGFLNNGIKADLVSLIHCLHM
In words: Binding affinity to the human Neuropeptide Y receptor type 5 was determined using [125I]- [PYY] as radioligand. Put shortly:
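Radioligand displacement binding on cloned human chimeric NPY5 receptors, with [125I]PYY as the labelled ligand.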

Data set [13] has as its target T4, Neuropeptide Y receptor type 5 (Rattus norvegicus, UniProt Q63634).
T4 sequence (Q63634 whole entry): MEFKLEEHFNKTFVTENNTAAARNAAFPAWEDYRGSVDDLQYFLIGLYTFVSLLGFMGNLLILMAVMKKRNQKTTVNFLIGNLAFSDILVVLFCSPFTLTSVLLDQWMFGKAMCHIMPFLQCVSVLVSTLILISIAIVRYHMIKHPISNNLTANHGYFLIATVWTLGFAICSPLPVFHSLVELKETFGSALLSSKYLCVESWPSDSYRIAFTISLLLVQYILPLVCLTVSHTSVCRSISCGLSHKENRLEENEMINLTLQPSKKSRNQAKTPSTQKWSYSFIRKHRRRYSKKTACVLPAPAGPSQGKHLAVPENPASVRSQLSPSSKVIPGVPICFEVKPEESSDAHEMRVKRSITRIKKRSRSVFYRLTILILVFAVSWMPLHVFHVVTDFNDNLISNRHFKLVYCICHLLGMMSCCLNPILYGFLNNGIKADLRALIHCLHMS
In words: Binding affinity to the rat Neuropeptide Y receptor type 5 was determined using [125I]- [Leu31,Pro34]PYY as radioligand. Summed up: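 Whole rat brain membranes; radioligand [125I][Leu31,Pro34]PYY, with 1 μM BIBP3226 present to block NPY-1 receptors.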

As to `CC(C)(C)OCCOc1ccc(-c2nc(-c3cccc(C#N)c3)c[nH]2)cn1`, the half-life in data set [1] was 66 min; in data set [2], 96 min; in [11], 66 min. The Cmax in [3] was 0.213 µM; in [6], 4.42 µM; in data set [8], 8.55 µM. In addition, the Tmax in data set [4], in data set [5] and in data set [10] was 30 min in each case. The IC50 in [7] is over 1000 nM; in the data set with HMCB cell line, 0.4 nM; in data set [9], over 1000 nM. Further, the Ki in data set [12] came out at 1.2 nM; in [13], 1.7 nM.

One may read the half-life as how long it takes for the measured level to halve. As usually defined, the Cmax is the peak of the concentration-time curve. By Tmax is commonly meant the time at which the peak concentration occurs. By IC50 is commonly meant the concentration that gives 50% inhibition. The Ki is a dissociation constant, usually derived from enzyme kinetics or from competition with a known ligand.
